From ChEMBL document CHEMBL1152379, “Synthesis and evaluation of 3''- and 4''-deoxy and -fluoro analogs of the immunostimulatory glycolipid, KRN7000” (Bioorg Med Chem Lett, 2009)

Key:
Type in all cases: functional, cell-based
iNKT [1] = experiment: Immunostimulatory activity in iNKT hybridoma 1.2 cells expressing TCR Vbeta8.2 assessed as IL2 level by ELISA
In short: (§1)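 Glycolipid pulsed at indicated amounts onto 1 × 10^5 A20 B lymphoma cells transfected to overexpress mouse CD1d, overnight. APCs washed, then cocultured with 2 × 10^5 Vα14 iNKT hybridoma cells (2H4 Vβ7, 1.2 Vβ8.2, 1.4 Vβ10) overnight. Supernatant IL-2 measured by ELISA as TCR-recognition readout. Dose-response curves, representative of three similar experiments.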

iNKT [2] = experiment: Immunostimulatory activity in iNKT hybridoma 2H4 cells expressing TCR Vbeta7 assessed as IL2 level by ELISA; in short: as §1
iNKT [3] = experiment: Immunostimulatory activity in iNKT hybridoma 1.4 cells expressing TCR Vbeta10 assessed as IL2 level by ELISA; in short: as §1

Compound | Activity (iNKT [1]) | Activity (iNKT [2]) | Activity (iNKT [3])
CCCCCCCCCCCCCCCCCCCCCCCCCC(=O)N[C@@H](CO[C@H]1O[C@H](CO)[C@H](F)[C@H](O)[C@H]1O)[C@H](O)CCCCCCCCCCCCCCC | Dose-dependent effect | Dose-dependent effect | Dose-dependent effect
CCCCCCCCCCCCCCCCCCCCCCCCCC(=O)N[C@@H](CO[C@H]1O[C@H](CO)[C@H](O)[C@H](O)[C@H]1O)[C@H](O)CCCCCCCCCCCCCCC | Dose-dependent effect | Dose-dependent effect | Dose-dependent effect
CCCCCCCCCCCCCCCCCCCCCCCCCC(=O)N[C@@H](CO[C@H]1O[C@H](CO)[C@H](O)C[C@H]1O)[C@H](O)CCCCCCCCCCCCCCC | Dose-dependent effect | Dose-dependent effect | 
CCCCCCCCCCCCCCCCCCCCCCCCCC(=O)N[C@@H](CO[C@H]1O[C@H](CO)[C@H](O)[C@H](F)[C@H]1O)[C@H](O)CCCCCCCCCCCCCCC | Dose-dependent effect | Dose-dependent effect | 
CCCCCCCCCCCCCCCCCCCCCCCCCC(=O)N[C@@H](CO[C@H]1O[C@H](CO)[C@H](O)[C@H](O)[C@H]1O)[C@H](O)[C@H](O)CCCCCCCCCCCCCC | Dose-dependent effect | Dose-dependent effect | Dose-dependent effect
CCCCCCCCCCCCCCCCCCCCCCCCCC(=O)N[C@@H](CO[C@H]1O[C@H](CO)C[C@H](O)[C@H]1O)[C@H](O)CCCCCCCCCCCCCCC | Dose-dependent effect | Dose-dependent effect | 
